Reference: publication PMC2077835 (Drug metabolism and disposition: the biological fate of …, 2006)

What was measured:
[1] = Incubation of DB289 with pooled human liver microsomes; assay type: in vitro ADME; settings: 15 μM DB289, 0.2 mg/ml HLMs, NADPH
Method in brief: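 Pooled liver microsomes (50 donors, mixed gender) at 0.2 mg/ml with 15 μM substrate in a 1 ml mix, equilibrated 5 min at 37°C, then started with NADPH. Aliquots taken at 0, 5, 15, 30 and 120 min into ice-cold acetonitrile. LC/UV at 359 nm against an external 0.1–15 μM calibration; metabolites identified by retention time versus synthetic standards. Single determination; controls lacked NADPH, protein or substrate.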

recombinant human CYP1A2 = recombinant human CYP1A2 (Homo sapiens, UniProt P05177); experiment: Kinetics of M1 formation by recombinant CYP1A2; assay type: in vitro ADME
Method in brief: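 Recombinant P450 (10–50 pmol/ml) with substrate from 0.05 μM upward, under initial-rate conditions (<20% consumption). 250 μl at 37°C, started with NADPH after 5 min equilibration. Run times: 2 min for CYP1A1/1A2; 5 min for CYP1B1, 2J2 and 4F2; 15 min for CYP2C8, 4F3B and 4F12. M1 measured by LC/MS/MS. Mean of duplicates fitted to Michaelis-Menten; CLint = Vmax/Km.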

recombinant human CYP1B1 = recombinant human CYP1B1 (Homo sapiens, UniProt Q16678); experiment: DB289 consumption by recombinant CYP1B1; assay type: in vitro ADME; settings: 3.0 μM DB289, 50 pmol/ml P450, 15 min
Method in brief: (§1)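 Baculovirus-insect-cell Supersomes coexpressing human P450 with NADPH-P450 reductase; the CYP2E1 enzyme also had cytochrome b5. 3.0 μM substrate, 50 pmol/ml P450 (100 pmol/ml for CYP2C8 and CYP2C9), in 100 mM phosphate pH 7.4 with 3.3 mM MgCl2 and 1 mM NADPH, 37°C, 15 min. Quenched in ice-cold acidified acetonitrile with deuterated internal standard, then LC/MS/MS. Percent consumed relative to 0 min; control Supersomes; duplicates.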

recombinant human CYP2C8 = recombinant human CYP2C8 (Homo sapiens, UniProt P10632); experiment: DB289 consumption by recombinant CYP2C8; assay type: in vitro ADME; settings: 3.0 μM DB289, 100 pmol/ml P450, 15 min
Method in brief: as §1

CYP2D6 = CYP2D6 (Homo sapiens, UniProt P10635); experiment: DB289 consumption by recombinant CYP2D6; assay type: in vitro ADME; settings: 3.0 μM DB289, 50 pmol/ml P450, 15 min
Method in brief: as §1

CYP2C19 = CYP2C19 (Homo sapiens, UniProt P33261); experiment: DB289 consumption by recombinant CYP2C19; assay type: in vitro ADME; settings: 3.0 μM DB289, 50 pmol/ml P450, 15 min
Method in brief: as §1

CYP2J2 = target: T1, CYP2J2 (Homo sapiens, UniProt P51589); experiment: DB289 consumption by recombinant CYP2J2; assay type: in vitro ADME; settings: 3.0 μM DB289, 50 pmol/ml P450, 15 min
T1 sequence (P51589 1-502): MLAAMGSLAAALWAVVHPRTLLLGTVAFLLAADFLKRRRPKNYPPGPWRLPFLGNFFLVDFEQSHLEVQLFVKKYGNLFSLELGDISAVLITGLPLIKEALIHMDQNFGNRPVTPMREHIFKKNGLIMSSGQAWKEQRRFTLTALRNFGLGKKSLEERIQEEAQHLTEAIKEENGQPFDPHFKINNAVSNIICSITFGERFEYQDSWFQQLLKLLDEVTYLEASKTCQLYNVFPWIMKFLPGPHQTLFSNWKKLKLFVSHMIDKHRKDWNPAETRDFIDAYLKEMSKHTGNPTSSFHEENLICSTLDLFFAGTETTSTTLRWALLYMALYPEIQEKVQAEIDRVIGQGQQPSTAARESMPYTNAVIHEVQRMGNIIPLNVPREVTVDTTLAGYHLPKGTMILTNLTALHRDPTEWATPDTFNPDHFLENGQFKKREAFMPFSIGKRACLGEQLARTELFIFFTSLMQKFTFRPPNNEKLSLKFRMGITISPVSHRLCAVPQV
Method in brief: (§2)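 A second recombinant panel (Supersomes; the CYP2J2, CYP3A7 and CYP4F forms coexpressed with reductase and cytochrome b5). Each enzyme was incubated alone with 3.0 μM substrate and NADPH in pH 7.4 phosphate/MgCl2 at 37°C for 15 min. Acetonitrile quench with internal standard, centrifugation, LC/MS/MS. Percent consumed normalised to 0 min. Control Supersomes; means of duplicates.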

recombinant CYP4F3B = target: T2, recombinant CYP4F3B (Homo sapiens, UniProt Q08477); experiment: DB289 consumption by recombinant CYP4F3B; assay type: in vitro ADME; settings: 3.0 μM DB289, 50 pmol/ml P450, 15 min
T2 sequence (Q08477 1-520 isoform Q08477-2): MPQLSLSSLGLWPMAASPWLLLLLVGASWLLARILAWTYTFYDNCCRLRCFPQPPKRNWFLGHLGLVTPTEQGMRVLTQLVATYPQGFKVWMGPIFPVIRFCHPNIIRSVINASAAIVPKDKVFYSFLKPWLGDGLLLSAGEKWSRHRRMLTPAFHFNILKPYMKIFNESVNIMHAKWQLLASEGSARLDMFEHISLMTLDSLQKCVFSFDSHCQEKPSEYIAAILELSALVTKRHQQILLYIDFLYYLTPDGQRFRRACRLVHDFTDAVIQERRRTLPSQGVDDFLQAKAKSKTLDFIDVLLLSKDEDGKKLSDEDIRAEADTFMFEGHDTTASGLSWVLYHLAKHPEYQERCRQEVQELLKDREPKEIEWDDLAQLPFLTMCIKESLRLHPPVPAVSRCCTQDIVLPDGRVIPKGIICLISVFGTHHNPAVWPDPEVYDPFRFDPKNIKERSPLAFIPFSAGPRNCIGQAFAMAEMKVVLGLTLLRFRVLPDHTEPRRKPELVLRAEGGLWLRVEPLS
Method in brief: as §2

[2] = target: recombinant human CYP4F12 (Homo sapiens, UniProt Q9HCS2); experiment: DB289 consumption by recombinant CYP4F12; assay type: in vitro ADME; settings: 3.0 μM DB289, 50 pmol/ml P450, 15 min
Method in brief: as §2

[3] = target: recombinant human CYP4F3A (Homo sapiens, UniProt Q08477); experiment: DB289 consumption by recombinant CYP4F3A; assay type: in vitro ADME; settings: 3.0 μM DB289, up to 120 min
[4] = target: recombinant human CYP2C18 (Homo sapiens, UniProt P33260); experiment: DB289 consumption by recombinant CYP2C18; assay type: in vitro ADME; settings: 3.0 μM DB289, 50 pmol/ml P450, 15 min
recombinant human CYP3A7 = recombinant human CYP3A7 (Homo sapiens, UniProt P24462); experiment: DB289 consumption by recombinant CYP3A7; assay type: in vitro ADME; settings: 3.0 μM DB289, 50 pmol/ml P450, 15 min
Method in brief: as §2

CYP4A11 [5] = target: T3, CYP4A11 (Homo sapiens, UniProt Q02928); experiment: DB289 consumption by recombinant CYP4A11; assay type: in vitro ADME; settings: 3.0 μM DB289, 50 pmol/ml P450, 15 min
CYP4A11 [6] = target: T3, CYP4A11; experiment: Inhibition of P450 activities by DB289: lauric acid 12-hydroxylation; assay type: in vitro ADME; settings: 3.0 μM DB289, pooled HLMs 0.25 mg/ml
Method in brief: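 Test compound (3.0 μM) was preincubated 0 and 15 min with pooled microsomes (0.25 mg/ml) and 2 mM NADPH (final concentrations). A P450-selective marker substrate was then added and marker activity measured. Reference selective chemical inhibitors were run for comparison (none for CYP4A11). Solvent-only controls.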

[7] = oral; ref Yeates, 2003; cited from earlier work

T3 sequence (Q02928 5-519): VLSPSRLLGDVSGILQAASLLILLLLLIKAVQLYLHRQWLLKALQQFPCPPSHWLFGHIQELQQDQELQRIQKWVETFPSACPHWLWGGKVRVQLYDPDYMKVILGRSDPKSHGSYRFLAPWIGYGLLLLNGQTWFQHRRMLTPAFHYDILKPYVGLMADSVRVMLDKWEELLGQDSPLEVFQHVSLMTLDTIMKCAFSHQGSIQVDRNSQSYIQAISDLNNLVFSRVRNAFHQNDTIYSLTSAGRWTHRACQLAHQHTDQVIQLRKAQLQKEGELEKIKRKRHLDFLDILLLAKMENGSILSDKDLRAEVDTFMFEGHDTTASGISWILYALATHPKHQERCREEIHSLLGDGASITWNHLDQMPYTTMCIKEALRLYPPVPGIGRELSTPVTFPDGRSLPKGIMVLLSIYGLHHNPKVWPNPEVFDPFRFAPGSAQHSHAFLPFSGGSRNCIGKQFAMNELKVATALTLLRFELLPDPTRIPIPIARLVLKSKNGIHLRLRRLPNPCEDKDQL
Sequence of recombinant human CYP3A7 (P24462 whole entry): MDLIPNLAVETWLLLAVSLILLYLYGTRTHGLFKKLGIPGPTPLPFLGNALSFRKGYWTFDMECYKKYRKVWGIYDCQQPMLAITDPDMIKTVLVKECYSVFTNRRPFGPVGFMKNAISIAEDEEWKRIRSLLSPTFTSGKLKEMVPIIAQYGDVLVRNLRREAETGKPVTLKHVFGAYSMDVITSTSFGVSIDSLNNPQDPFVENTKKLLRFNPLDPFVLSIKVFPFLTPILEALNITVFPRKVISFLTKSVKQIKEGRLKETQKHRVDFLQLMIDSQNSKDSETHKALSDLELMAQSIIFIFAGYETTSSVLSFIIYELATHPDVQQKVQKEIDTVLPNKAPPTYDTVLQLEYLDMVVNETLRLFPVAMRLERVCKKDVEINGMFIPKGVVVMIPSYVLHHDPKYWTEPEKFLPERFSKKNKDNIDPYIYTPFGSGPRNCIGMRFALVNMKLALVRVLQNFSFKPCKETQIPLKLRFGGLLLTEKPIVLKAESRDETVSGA
Sequence of recombinant human CYP4F3A (Q08477 whole entry): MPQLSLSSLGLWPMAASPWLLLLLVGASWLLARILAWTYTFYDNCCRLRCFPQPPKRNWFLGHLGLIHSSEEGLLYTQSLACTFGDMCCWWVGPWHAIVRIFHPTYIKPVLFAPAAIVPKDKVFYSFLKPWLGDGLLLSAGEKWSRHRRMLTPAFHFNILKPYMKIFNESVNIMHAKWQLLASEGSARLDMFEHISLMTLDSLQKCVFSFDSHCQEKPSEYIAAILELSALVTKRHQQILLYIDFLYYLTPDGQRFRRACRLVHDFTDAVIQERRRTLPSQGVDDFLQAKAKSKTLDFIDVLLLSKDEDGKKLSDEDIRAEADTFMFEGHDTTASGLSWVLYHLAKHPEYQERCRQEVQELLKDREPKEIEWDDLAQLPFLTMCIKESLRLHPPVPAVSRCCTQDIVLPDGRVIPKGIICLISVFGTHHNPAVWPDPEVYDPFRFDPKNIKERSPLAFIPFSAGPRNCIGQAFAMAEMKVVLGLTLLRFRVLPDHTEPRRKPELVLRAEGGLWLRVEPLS
Sequence of recombinant human CYP2C18 (P33260 26-490): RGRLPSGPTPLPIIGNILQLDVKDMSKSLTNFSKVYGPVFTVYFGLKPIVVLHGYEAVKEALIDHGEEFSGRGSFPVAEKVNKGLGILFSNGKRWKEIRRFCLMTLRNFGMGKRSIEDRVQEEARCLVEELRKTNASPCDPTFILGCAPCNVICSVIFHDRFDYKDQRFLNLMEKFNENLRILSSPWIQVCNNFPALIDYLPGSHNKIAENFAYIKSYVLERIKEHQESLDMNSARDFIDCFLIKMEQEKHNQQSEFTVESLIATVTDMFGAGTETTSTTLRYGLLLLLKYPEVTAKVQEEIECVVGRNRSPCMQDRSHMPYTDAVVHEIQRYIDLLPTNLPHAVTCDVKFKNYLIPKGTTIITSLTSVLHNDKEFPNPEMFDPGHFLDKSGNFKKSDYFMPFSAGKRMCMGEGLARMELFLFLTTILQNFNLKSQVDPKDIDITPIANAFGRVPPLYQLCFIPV
Sequence of recombinant human CYP4F12 (Q9HCS2 whole entry): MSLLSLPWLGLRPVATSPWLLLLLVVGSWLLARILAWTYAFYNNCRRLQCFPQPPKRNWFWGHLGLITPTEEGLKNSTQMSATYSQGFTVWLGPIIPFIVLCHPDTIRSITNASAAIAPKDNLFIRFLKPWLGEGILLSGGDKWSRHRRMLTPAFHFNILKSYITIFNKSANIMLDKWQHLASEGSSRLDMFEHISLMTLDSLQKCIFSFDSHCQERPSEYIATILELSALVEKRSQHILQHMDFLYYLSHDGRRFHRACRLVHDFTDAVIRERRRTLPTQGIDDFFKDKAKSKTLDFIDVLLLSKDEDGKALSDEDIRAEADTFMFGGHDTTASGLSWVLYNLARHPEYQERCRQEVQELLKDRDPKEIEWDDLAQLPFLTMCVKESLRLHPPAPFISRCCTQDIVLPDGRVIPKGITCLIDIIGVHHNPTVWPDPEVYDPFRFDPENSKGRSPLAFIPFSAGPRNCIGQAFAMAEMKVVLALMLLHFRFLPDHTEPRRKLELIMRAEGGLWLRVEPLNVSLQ
Sequence of CYP2D6 (P10635 whole entry): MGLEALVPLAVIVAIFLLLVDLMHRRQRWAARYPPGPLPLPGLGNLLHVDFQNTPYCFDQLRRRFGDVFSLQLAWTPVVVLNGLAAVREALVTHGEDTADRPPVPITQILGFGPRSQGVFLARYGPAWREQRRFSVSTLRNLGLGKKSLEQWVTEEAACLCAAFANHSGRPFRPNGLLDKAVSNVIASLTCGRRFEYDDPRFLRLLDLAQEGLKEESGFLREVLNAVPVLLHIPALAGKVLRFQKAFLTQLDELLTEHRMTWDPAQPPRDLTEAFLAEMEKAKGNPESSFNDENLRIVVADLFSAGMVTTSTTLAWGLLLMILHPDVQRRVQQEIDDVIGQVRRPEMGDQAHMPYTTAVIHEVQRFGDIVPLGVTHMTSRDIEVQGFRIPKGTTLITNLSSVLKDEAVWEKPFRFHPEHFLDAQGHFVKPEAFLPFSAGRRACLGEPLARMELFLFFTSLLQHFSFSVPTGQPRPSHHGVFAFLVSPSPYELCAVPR
Sequence of recombinant human CYP2C8 (P10632 whole entry): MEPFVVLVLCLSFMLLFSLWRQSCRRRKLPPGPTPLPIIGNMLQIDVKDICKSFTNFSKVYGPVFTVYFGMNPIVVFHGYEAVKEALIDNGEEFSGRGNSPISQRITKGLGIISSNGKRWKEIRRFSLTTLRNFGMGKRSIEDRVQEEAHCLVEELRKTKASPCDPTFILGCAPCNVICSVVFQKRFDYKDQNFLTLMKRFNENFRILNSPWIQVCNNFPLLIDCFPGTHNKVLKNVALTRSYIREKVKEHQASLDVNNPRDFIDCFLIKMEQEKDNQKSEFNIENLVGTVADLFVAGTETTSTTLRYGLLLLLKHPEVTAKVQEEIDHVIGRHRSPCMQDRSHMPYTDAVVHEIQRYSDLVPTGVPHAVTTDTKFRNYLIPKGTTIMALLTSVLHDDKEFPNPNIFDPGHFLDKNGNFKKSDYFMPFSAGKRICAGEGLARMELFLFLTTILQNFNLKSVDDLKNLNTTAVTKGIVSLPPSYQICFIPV
Sequence of recombinant human CYP1B1 (Q16678 whole entry): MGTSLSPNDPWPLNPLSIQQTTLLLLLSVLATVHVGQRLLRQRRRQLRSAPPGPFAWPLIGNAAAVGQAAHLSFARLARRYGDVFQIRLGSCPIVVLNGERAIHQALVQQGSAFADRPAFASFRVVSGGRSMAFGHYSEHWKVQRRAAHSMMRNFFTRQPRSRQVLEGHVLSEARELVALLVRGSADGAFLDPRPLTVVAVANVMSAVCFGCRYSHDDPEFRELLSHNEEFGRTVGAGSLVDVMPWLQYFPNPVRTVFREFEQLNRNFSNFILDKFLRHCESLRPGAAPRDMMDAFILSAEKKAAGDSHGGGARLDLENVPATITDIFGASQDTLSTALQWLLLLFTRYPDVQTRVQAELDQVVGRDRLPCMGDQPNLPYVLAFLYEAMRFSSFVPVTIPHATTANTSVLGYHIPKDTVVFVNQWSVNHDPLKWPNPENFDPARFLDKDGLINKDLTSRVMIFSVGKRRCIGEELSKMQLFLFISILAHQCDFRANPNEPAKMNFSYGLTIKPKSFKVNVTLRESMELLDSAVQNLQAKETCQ
Sequence of CYP2C19 (P33261 whole entry): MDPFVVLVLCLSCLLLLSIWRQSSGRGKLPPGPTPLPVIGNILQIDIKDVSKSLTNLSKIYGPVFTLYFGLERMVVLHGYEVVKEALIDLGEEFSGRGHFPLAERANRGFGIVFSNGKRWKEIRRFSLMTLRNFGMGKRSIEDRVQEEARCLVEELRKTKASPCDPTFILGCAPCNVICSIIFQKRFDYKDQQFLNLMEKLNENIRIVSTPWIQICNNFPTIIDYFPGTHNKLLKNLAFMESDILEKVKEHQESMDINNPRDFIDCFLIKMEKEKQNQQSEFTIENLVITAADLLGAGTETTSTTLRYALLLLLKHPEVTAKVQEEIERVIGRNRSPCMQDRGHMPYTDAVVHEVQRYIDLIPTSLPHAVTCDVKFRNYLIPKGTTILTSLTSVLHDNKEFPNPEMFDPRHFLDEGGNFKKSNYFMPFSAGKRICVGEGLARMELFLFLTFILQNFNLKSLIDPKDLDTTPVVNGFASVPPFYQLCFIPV

## CON=C(N)c1ccc(-c2ccc(-c3ccc(C(N)=NOC)cc3)o2)cc1 [DB289, 2,5-bis(4-amidinophenyl)furan-bis-O-methylamidoxime]
[1]
  half-life in pooled HLM: 12 min
  time by which DB289 was completely consumed: ≤ 120 min
Recombinant human CYP1A2
  efficiency of CYP1A2 relative to CYP3A4, 2D6, 2E1, or 3A5 (intrinsic or maximal clearance): ≥ 300 fold
Recombinant human CYP1B1
  percentage of substrate consumed: 46%
Recombinant human CYP2C8
  percentage of substrate consumed: 5%
CYP2D6
  percentage of substrate consumed: 9%
CYP2C19
  percentage of substrate consumed: less than 5%
CYP2J2
  percentage of substrate consumed: 85%
Recombinant CYP4F3B
  percentage of substrate consumed: 40%
[2]
  percentage of substrate consumed: 10%
[3]
  DB289 consumption: little DB289 consumption
[4]
  percentage of substrate consumed: less than 5%
Recombinant human CYP3A7
  percentage of substrate consumed: less than 5%
CYP4A11 [5]
  percentage of substrate consumed: less than 5%
CYP4A11 [6]
  inhibition of CYP4A11 activity: minimal to no inhibition
[7]
  tolerability: well tolerated, with no serious side effects
